Measurements: ChEMBL document CHEMBL4014335, “Activation of Phenyl 4-(2-Oxo-3-alkylimidazolidin-1-yl)benzenesulfonates Prodrugs by CYP1A1 as New Antimitotics Targeting Breast Cancer Cells” (J Med Chem, 2017)

Key:
HT-29 = assay: Antiproliferative activity against human HT-29 cells after 48 hrs by SRB assay; type: functional, cell-based; settings: HT-29, 48 h
Procedure, shortened: (§1)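 SRB assay run as in the NCI screen with slight modifications. Seeding: HT-29 5.0 x 10^3, M21 3.5 x 10^3, MCF7 7.5 x 10^3 cells; cells preincubated 24 h. Drug in DMSO added at 0.75 to 1.0 x 10^5 nM for 48 h. TCA fixation, sulforhodamine B staining, absorbance 530-565 nm. At least two experiments in triplicate; runs accepted only when relative SD < 10%.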

MCF7 = assay: Antiproliferative activity against human MCF7 cells after 48 hrs by SRB assay; type: functional, cell-based; settings: MCF7, 48 h; procedure, shortened: as §1
[1] = Selectivity ratio of IC50 for human HT-29 cells to IC50 for human MCF7 cells; type: functional
Procedure, shortened: (§2)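 Ratio is IC50 in reference line over IC50 in sensitive line. […] Cells in DMEM with 5% calf serum at 37 °C. At least two experiments, triplicate cultures; assay accepted when relative SD < 10%.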

M21 = assay: Antiproliferative activity against human M21 cells after 48 hrs by SRB assay; type: functional, cell-based; settings: M21, 48 h; procedure, shortened: as §1
[2] = Selectivity ratio of IC50 for human M21 cells to IC50 for human MCF7 cells; type: functional; procedure, shortened: as §2

Row | IC50 (HT-29) | IC50 (MCF7) | SMILES | Ratio IC50 [1] | IC50 (M21) | Ratio IC50 [2]
1 | 0.59 µM | 0.56 µM | CN1CCN(c2ccc(S(=O)(=O)Oc3cccc(I)c3)cc2)C1=O | 1.1 | 0.4 µM | 0.7
2 | > 100 µM | 0.76 µM | CCCCN1CCN(c2ccc(S(=O)(=O)Oc3ccc(F)c(F)c3)cc2)C1=O | >130 | > 100 µM | >130
3 | 43 µM | 0.058 µM | CCCCN1CCN(c2ccc(S(=O)(=O)Oc3cc(Br)cc(Br)c3)cc2)C1=O | 740 | > 100 µM | >1700
4 | > 100 µM | > 100 µM | CN1CCN(c2ccc(S(=O)(=O)Oc3cccc(F)c3)cc2)C1=O | – | 5.8 µM | –
5 | 16 µM | 0.27 µM | CCCN1CCN(c2ccc(S(=O)(=O)Oc3cc(OC)cc(OC)c3)cc2)C1=O | 59 | 33 µM | 120
6 | 3.8 µM | 2.5 µM | CCN1CCN(c2ccc(S(=O)(=O)Oc3cccc(Br)c3)cc2)C1=O | 1.5 | 3.4 µM | 1.4
7 | > 100 µM | 3.8 µM | CCCCN1CCN(c2ccc(S(=O)(=O)Oc3ccccc3OC)cc2)C1=O | >26 | > 100 µM | >26
8 | 26 µM | 26 µM | COc1ccccc1OS(=O)(=O)c1ccc(N2CCN(C)C2=O)cc1 | 1 | 21 µM | 0.8
9 | > 100 µM | > 100 µM | CN1CCN(c2ccc(S(=O)(=O)Oc3ccc(F)cc3)cc2)C1=O | – | > 100 µM | –
10 | > 100 µM | > 100 µM | Cc1ccc(OS(=O)(=O)c2ccc(N3CCN(C)C3=O)cc2)cc1 | – | > 100 µM | –
11 | 0.062 µM | 0.12 µM | COc1cc(OS(=O)(=O)c2ccc(N3CCN(C)C3=O)cc2)cc(OC)c1OC | 0.5 | 0.054 µM | 0.5
12 | 16 µM | 20 µM | CCCN1CCN(c2ccc(S(=O)(=O)Oc3ccc(OC)cc3)cc2)C1=O | 0.8 | 23 µM | 1.2
13 | 56 µM | > 100 µM | CCCN1CCN(c2ccc(S(=O)(=O)Oc3c(Cl)cc(Cl)cc3Cl)cc2)C1=O | – | 56 µM | –
14 | 65 µM | 86 µM | CCCN1CCN(c2ccc(S(=O)(=O)Oc3cccc(C)c3)cc2)C1=O | 0.8 | 28 µM | 0.3
15 | > 100 µM | 8.8 µM | CCCCN1CCN(c2ccc(S(=O)(=O)Oc3ccccc3)cc2)C1=O | >11 | > 100 µM | >11
16 | 18 µM | 24 µM | CCCN1CCN(c2ccc(S(=O)(=O)Oc3cccc(F)c3)cc2)C1=O | 0.8 | 12 µM | 0.5
17 | 12 µM | > 100 µM | CN1CCN(c2ccc(S(=O)(=O)Oc3ccc(Cl)cc3)cc2)C1=O | – | 43 µM | –
18 | > 100 µM | 0.06 µM | CCCCN1CCN(c2ccc(S(=O)(=O)Oc3cc(Cl)cc(Cl)c3)cc2)C1=O | >1700 | 58 µM | 970
19 | 4.8 µM | 5.6 µM | Cc1ccccc1OS(=O)(=O)c1ccc(N2CCN(C)C2=O)cc1 | 0.9 | 2.9 µM | 0.5
20 | 35 µM | 2.5 µM | CCCCN1CCN(c2ccc(S(=O)(=O)Oc3ccc(OC)cc3)cc2)C1=O | 14 | > 100 µM | >39
21 | 2.5 µM | 3 µM | COc1cccc(OS(=O)(=O)c2ccc(N3CCN(C)C3=O)cc2)c1 | 0.8 | 1.6 µM | 0.6
22 | 21 µM | 0.11 µM | CCCCN1CCN(c2ccc(S(=O)(=O)Oc3cccc(Cl)c3)cc2)C1=O | 190 | 90 µM | 820
23 | 4.3 µM | 3.5 µM | CCN1CCN(c2ccc(S(=O)(=O)Oc3cc(OC)cc(OC)c3)cc2)C1=O | 1.2 | 4.2 µM | 1.2
24 | 4.6 µM | 26 µM | CCc1ccccc1OS(=O)(=O)c1ccc(N2CCN(C)C2=O)cc1 | 0.2 | 2.3 µM | 0.1
25 | 60 µM | > 100 µM | CCN1CCN(c2ccc(S(=O)(=O)Oc3ccc(OC)cc3)cc2)C1=O | – | 26 µM | –

Row | IC50 (HT-29) | IC50 (MCF7) | SMILES | Ratio IC50 [1] | IC50 (M21) | Ratio IC50 [2]
26 | 26 µM | > 100 µM | CN1CCN(c2ccc(S(=O)(=O)Oc3cccc([N+](=O)[O-])c3)cc2)C1=O | – | 23 µM | –
27 | > 100 µM | > 100 µM | CCCN1CCN(c2ccc(S(=O)(=O)Oc3ccccc3C)cc2)C1=O | – | > 100 µM | –
28 | > 100 µM | 95 µM | COc1ccc(OS(=O)(=O)c2ccc(N3CCN(C)C3=O)cc2)cc1 | >1.1 | > 100 µM | >1.1
29 | 1.3 µM | 1.5 µM | CN1CCN(c2ccc(S(=O)(=O)Oc3cccc(Br)c3)cc2)C1=O | 0.8 | 1.3 µM | 0.9
30 | 4.3 µM | 5.1 µM | Cc1cccc(OS(=O)(=O)c2ccc(N3CCN(C)C3=O)cc2)c1 | 0.9 | 2.3 µM | 0.5
31 | 0.64 µM | 0.7 µM | CCN1CCN(c2ccc(S(=O)(=O)Oc3cc(OC)c(OC)c(OC)c3)cc2)C1=O | 0.9 | 0.87 µM | 1.2
32 | 26 µM | 1.5 µM | CCCN1CCN(c2ccc(S(=O)(=O)Oc3ccc(C)cc3C)cc2)C1=O | 17 | 9.7 µM | 6.5
33 | > 100 µM | 19 µM | CCCN1CCN(c2ccc(S(=O)(=O)Oc3cccc([N+](=O)[O-])c3)cc2)C1=O | >5.3 | 38 µM | 2
34 | 13 µM | 0.49 µM | CCCCN1CCN(c2ccc(S(=O)(=O)Oc3cccc(OC)c3)cc2)C1=O | 27 | 30 µM | 61
35 | 2.1 µM | 2.2 µM | CN1CCN(c2ccc(S(=O)(=O)Oc3cccc(Cl)c3)cc2)C1=O | 0.9 | 1.6 µM | 0.7
36 | 19 µM | 13 µM | CCCN1CCN(c2ccc(S(=O)(=O)Oc3cc(Cl)c(Cl)cc3Cl)cc2)C1=O | 1.5 | 15 µM | 1.2
37 | > 100 µM | 13 µM | CCCN1CCN(c2ccc(S(=O)(=O)Oc3ccccc3OC)cc2)C1=O | >7.7 | > 100 µM | >7.7
38 | 76 µM | 0.31 µM | CCCCN1CCN(c2ccc(S(=O)(=O)Oc3cccc(F)c3)cc2)C1=O | 250 | > 100 µM | >320
39 | > 100 µM | > 100 µM | CCN1CCN(c2ccc(S(=O)(=O)Oc3ccccc3OC)cc2)C1=O | – | > 100 µM | –
40 | 23 µM | 33 µM | CCCN1CCN(c2ccc(S(=O)(=O)Oc3ccc(F)cc3)cc2)C1=O | 0.7 | 14 µM | 0.4
41 | 0.6 µM | 0.63 µM | CN1CCN(c2ccc(S(=O)(=O)Oc3cc(Cl)c(Cl)cc3Cl)cc2)C1=O | 1 | 0.42 µM | 0.7
42 | > 100 µM | > 100 µM | CCN1CCN(c2ccc(S(=O)(=O)Oc3cccc(F)c3)cc2)C1=O | – | 11 µM | –
43 | > 100 µM | 2.3 µM | CCCN1CCN(c2ccc(S(=O)(=O)Oc3ccccc3CC)cc2)C1=O | >43 | > 50 µM | >22
44 | 25 µM | 64 µM | CCCN1CCN(c2ccc(S(=O)(=O)Oc3ccc(C)cc3)cc2)C1=O | 0.4 | 28 µM | 0.4
45 | 0.19 µM | 0.23 µM | COc1cc(OC)cc(OS(=O)(=O)c2ccc(N3CCN(C)C3=O)cc2)c1 | 0.9 | 0.082 µM | 0.4
46 | 12 µM | 12 µM | COc1ccc(OS(=O)(=O)c2ccc(N3CCN(C)C3=O)cc2)cc1OC | 1 | 8.5 µM | 0.72
47 | 16 µM | 0.085 µM | CCCCN1CCN(c2ccc(S(=O)(=O)Oc3cccc(Br)c3)cc2)C1=O | 190 | 35 µM | 410
48 | 14 µM | 6.8 µM | CCCN1CCN(c2ccc(S(=O)(=O)Oc3ccc(OC)c(OC)c3)cc2)C1=O | 2 | 28 µM | 4.1
49 | 21 µM | 0.34 µM | CCCCN1CCN(c2ccc(S(=O)(=O)Oc3ccc(OC)c(OC)c3)cc2)C1=O | 61 | > 100 µM | >300
50 | 15 µM | 18 µM | CCCN1CCN(c2ccc(S(=O)(=O)Oc3ccc(Cl)cc3)cc2)C1=O | 0.8 | 34 µM | 1.9
